The source made the active and inactive calls. The rule behind the calls is not given here. Residues, ends and D or L forms follow the SMILES beside them. *: point of attachment. Boc = CC(C)(C)OC(=O)*; Bn = c1ccc(C*)cc1
How the values were obtained:
[1] = tested on: Streptococcus agalactiae; assay: Inhibition of Streptococcus agalactiae NSR transfected in Lactococcus lactis NZ9000 cells assessed as bacterial growth inhibition at 150 uM incubated for 5 hrs by optical density based assay in presence of 30 nM nisin
Outline: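 L. lactis NZ9000 carrying the SaNSR plasmid, and an empty-plasmid control strain, grown overnight in GM17 with 5 µg/ml erythromycin and 1 ng/ml nisin. Diluted to OD595 0.1 and preincubated 30 min at 30 °C, then exposed to compound plus 30 nM nisin for 5 h at 30 °C. Specific inhibition is the OD ratio between strains as %; ≥3 independent experiments.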

[2] = tested on: Streptococcus agalactiae; assay: Inhibition of Streptococcus agalactiae NSR transfected in Lactococcus lactis NZ9000 cells assessed as potentiation of nisin-induced growth inhibition by measuring reduction in nisin IC50 at 120 uM incubated for 5 hrs by optical density based assay relative to nisin alone
Outline: (§1)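 SaNSR-expressing L. lactis NZ9000 preincubated at OD595 0.1 with fixed compound (120 or 300 µM), mixed with serial nisin dilutions, and read by OD595 after 5 h at 30 °C. Nisin IC50 taken from dose-response curves. Expressed as % ratio of the IC50 with compound to the IC50 of the same strain without it; ≥3 independent experiments.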

[3] = tested on: Streptococcus agalactiae; assay: Inhibition of Streptococcus agalactiae NSR transfected in Lactococcus lactis NZ9000 cells assessed as potentiation of nisin-induced growth inhibition by measuring reduction in nisin IC50 at 300 uM incubated for 5 hrs by optical density based assay relative to nisin alone; outline: as §1
[4] = tested on: Streptococcus agalactiae COH1; assay: Binding affinity to N-terminal 8xHis-tagged Streptococcus agalactiae COH1 NSR30 (30 amino acids deletion at N-terminal transmembrane region) expressed in Escherichia coli BL21 (DE3) cells at 18 mM by STD NMR method; settings: 1.8 mM, in the assay text read “1.8 mM” for “18 mM”
Outline: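 His-tagged SaNSR30 induced with 1 mM IPTG at OD600 0.8–1.0 and expressed overnight at 18 °C. Purified by metal-affinity chromatography with 150 mM histidine elution, then size exclusion in 25 mM MES pH 6, 150 mM NaCl.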

[5] = tested on: Lactococcus lactis; assay: Growth inhibition of Lactococcus lactis NZ9000 transfected with Streptococcus agalactiae NSR at 300 uM incubated for 5 hrs in absence of nisin by optical density based assay; type: organism-based; settings: in vivo

| Compound | inhibition [1] [%] | also measured |
| --- | --- | --- |
| CCn1c(=O)n(CCC(=O)Nc2nc(-c3ccc4c(c3)CCO4)cs2)c2ccccc21 | < 1 | – |
| O=C(Nc1ccc(C(F)(F)F)cc1)NC1(CO)CCOCC1 | – | inhibition [2]: < 1%; inhibition [3]: < 1% |
| CC(CO)NC(=O)Nc1ccc(C(F)(F)F)cc1 (centres undefined) | – | inhibition [3]: < 1% |
| Cc1cc(C)c(S(=O)(=O)N2CCCC2CNC(=O)C(=O)Nc2ccccc2C#N)c(C)c1 (centres undefined) | < 1 | – |
| COc1ccc2[nH]cc(CCNC(=O)CC3C(=O)Nc4c3c(=O)n(C)c(=O)n4C)c2c1 (centres undefined) | 11.3 | – |
| OC(CNc1ccccc1Cl)COc1ccc(OCC(O)CNc2ccccc2Cl)cc1 (centres undefined) | < 1 | – |
| O=C(Cn1cnc2c(oc3ccccc32)c1=O)NCc1ccccc1Cn1ccnc1 | < 1 | – |
| O=C(NCc1ccccc1)C(=Cc1ccc(O)c(O)c1)C(=O)NCc1ccccc1 | 16.9 | inhibition [3]: 32.2% |
| CC(CO)(CO)NC(=O)NC1CCCCC1 | – | inhibition [3]: < 1% |
| O=C(CC1NC(=O)c2ccccc2NC1=O)NCc1nc(-c2ccccc2Cl)no1 (centres undefined) | < 1 | – |
| CCCCn1nc(C(=O)N[C@@H](Cc2c[nH]c3ccccc23)C(=O)O)c2ccccc2c1=O | 3.21 | – |
| O=C(CC[C@H]1NC(=O)c2ccccc2NC1=O)NCc1nc2ccccc2[nH]1 | 9.95 | – |
| CCC(CC)(CO)NC(=O)Nc1cccc(Oc2ccccc2)c1 | – | inhibition [3]: < 1% |
| CC(=O)Nc1ccc(NC(=O)CSc2nc3ccccc3c(=O)n2-c2ccccc2)cc1 | 7.58 | – |
| CC(O)C(NC(=O)C(Cc1ccc(OCc2ccccc2)cc1)NC(=O)CNC(=O)OC(C)(C)C)C(N)=O (stereo not drawn) (Boc-Gly-Tyr(Bn)-Thr-NH2; configuration not given here) | 17.5 | – |
| Cc1cc(C)nc(NC(Cc2ccccc2)C(=O)NCc2nc3ccccc3[nH]2)n1 (centres undefined) | < 1 | – |
| N#Cc1ccc(NC(=O)NC(CO)c2ccccc2)cc1 (centres undefined) | – | inhibition [2]: 8.1%; inhibition [3]: 13.5% |
| Cc1ccc2c(c1)-c1c(cnn1CC(=O)NC(C)c1ccc3c(c1)OCCO3)CO2 (centres undefined) | < 1 | – |

| Compound | inhibition [1] [%] | also measured |
| --- | --- | --- |
| Cc1cc(C)c2c(=O)n(CC(=O)Nc3ccc(C(C)C)cc3)c(=O)n(Cc3ccco3)c2n1 | < 1 | – |
| O=C(NCC(O)c1ccc(O)cc1)C(=O)Nc1ccccc1O (centres undefined) | 13.6 | – |
| CCN(CC)Cc1ccc(CNC(=O)NCc2ccc(Cn3ccnc3)cc2)cc1 | < 1 | – |
| N#Cc1ccc(NC(=O)NCCNC(=O)Nc2ccc(C#N)cc2)cc1 | – | inhibition [3]: < 1% |
| CC(C)(CO)NC(=O)NCC12CC3CC(CC(C3)C1)C2 | – | inhibition [2]: 4%; inhibition [3]: 8.5% |
| COc1ccccc1-n1cc(C(=O)N2Cc3nc[nH]c3CC2C(=O)O)cn1 (centres undefined) | 10.8 | – |
| CC1CCc2nc(NC(=O)c3ccccc3NC(=O)CSc3nccn3C)sc2C1 (centres undefined) | 1.38 | – |
| CC(C)NC(=O)Nc1ccc(Cl)cc1 | – | inhibition [3]: < 1% |
| CC(CO)NC(=O)Nc1ccc(Cl)cc1 (centres undefined) | – | inhibition [3]: < 1% |
| Cc1[nH]c(SCC(=O)Nc2[nH]c(Cc3ccccc3)c(C)c2C#N)nc1Cc1ccccc1 | 15.3 | – |
| O=C(CNC(=O)c1ccc2c(c1)OCO2)NCCc1c[nH]c2ccccc12 | < 1 | – |
| CCc1ccc(NC(=O)C(=O)NCC(c2ccc3c(c2)OCO3)N2CCN(C)CC2)cc1 (centres undefined) | 6.03 | – |
| CCCCc1ccc(NC(=O)CN2C(=O)NC(C)(Cc3ccc(OC)c(OC)c3)C2=O)cc1 (centres undefined) | 14.1 | – |
| COc1ccc(-c2cc(N3CCCN(C(=O)C4(c5ccc(OC)cc5)CC4)CC3)[nH]n2)cc1 | 20.7 | inhibition [3]: 20.5% |
| Cc1cc(C)c2c(C)nn(-c3ccc(NC(=O)CCc4nc5ccccc5c(=O)[nH]4)cc3)c2n1 | < 1 | inhibition [3]: 1.9% |
| Cc1ccc(-n2nc(C)c(NC(=O)Cn3cnc4c3c(=O)n(C)c(=O)n4C)c2C)cc1 | 14.2 | – |
| COc1ccc(C2(CNC(=O)c3cn(C(C)C)c(=O)c4ccccc34)CCOCC2)cc1 | 4.86 | – |
| O=C(Nc1ccccc1C(F)(F)F)NC(CO)(CO)C(F)(F)F | – | inhibition [2]: < 1%; inhibition [3]: < 1% |

The next lines start with results.

| inhibition [1] [%] | Compound | also measured |
| --- | --- | --- |
| 13.4 | CC(O)(CNC(=O)NCC[S+]([O-])c1ccccc1)c1ccco1 (centres undefined) | – |
| 19.6 | CCCC(=O)Nc1ccc(CNC(=O)NCC(CO)Cc2ccc(C)cc2)cc1 (centres undefined) | – |
| 19 | O=C(CCn1c(=O)oc2cc(Cl)ccc21)Nc1ccc(N2CCOCC2)nc1 | – |
| < 1 | CCc1cc(=O)[nH]c(-n2nc(C)cc2NC(=O)C(=O)NCCc2ccccc2)n1 | – |
| < 1 | COc1ccc(C2(CNC(=O)C(=O)Nc3ccc(Br)cc3)CCOCC2)cc1 | – |
| 7.92 | CNC(=O)CNC(=O)c1cccc(S(=O)(=O)NC(C)c2ccccc2)c1 (centres undefined) | – |
| 57.9 | CC(CO)(CO)NC(=O)Nc1ccc(Cl)c(Br)c1 | inhibition [2]: 50.5%; Activity [4]: Active; growth inhibition (GI) [5]: Toxic |
| 8.21 | CC(C(=O)NC(CO)(CO)CO)c1ccc2c(c1)[nH]c1ccc(Cl)cc12 (centres undefined) | – |

— ChEMBL document CHEMBL4396968, “Small-molecule inhibitors of nisin resistance protein NSR from the human pathogen Streptococcus agalactiae” (Bioorg Med Chem, 2019)
